In one experiment the test system is HeLa. Description: Cytotoxicity against human HeLa cells by MTT assay. The class given is functional, cell-based. (Tetrazolium dyes change colour on reduction, which living cells bring about.)
The subject of a further experiment is HepG2. Description: Cytotoxicity against human HepG2 cells by MTT assay. The class given is functional, cell-based.
The test system of experiment [1] is RAW264.7. Description: Cytotoxicity against mouse RAW264.7 cells by MTT assay. The class given is cell-based.
Experiment [2] deals with RAW264.7. The experiment in a line: Antiinflammatory activity against mouse RAW264.7 cells assessed as inhibition of LPS-induced nitric oxide production measured after 24 hrs. The class given is functional, cell-based. The following applies: RAW264.7, 24 h. The essentials:
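RAW264.7 cells seeded at 5 × 10^4 per well and grown 24 h, then given LPS (1 μg/mL) together with graded compound concentrations (DMSO stocks) for 24 h. NO in the medium was read with nitric oxide detection reagents I and II, measuring absorbance at 540 nm. IC50 came from normalized response–variable slope curve fits, mean of n = 3.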

In the next experiment the test system is MCF7. Description: Cytotoxicity against human MCF7 cells by MTT assay. The format is functional, cell-based.

Active and inactive are the calls of the source. The calls are words filed in the database; no cut-off is given here. Bounds are passed on as bounds.

As to `C/C=C/CCC(=O)c1cc(C)c(O)cc1O` [SOHIRNONE A], the result with HeLa, with HepG2 and in the experiment on MCF7 was inactive. Also, the half-maximal inhibitory concentration (IC50) is above 50 µM in the experiment on RAW264.7 [1] and 14 µM with RAW264.7 [2].

For the molecule `C/C=C/CCCc1cc(C)c(O)cc1O`, the outcome in the experiment on HeLa, in the experiment with HepG2 and with MCF7 was inactive. The IC50 is above 50 µM with RAW264.7 [1] and 13 µM with RAW264.7 [2].

For the molecule `Cc1cc(C(=O)CC/C=C/C(=O)O)c(O)cc1O`, the outcome with HeLa, in the experiment with HepG2 and in the experiment with MCF7 was inactive. Also, the IC50 in the experiment with RAW264.7 [1] and in the experiment on RAW264.7 [2] was above 50 µM throughout.

As for `C/C=C/C=C/C(O)=C1\C(=O)C(C)=C(O)[C@@]2(C)O[C@@]3(O)[C@@](C)(O)CC4=C(O[C@@H](/C=C/C)CC4=O)[C@@]3(C)[C@@H]12`, the outcome with HeLa, with HepG2 and in the experiment on MCF7 was inactive. In addition, the IC50 with RAW264.7 [1] was above 50 µM; in the experiment with RAW264.7 [2], 22 µM.

Consider `Cc1cc(C(=O)CCC(=O)O)c(O)c(C)c1O`, for which the result with HeLa, with HepG2 and with MCF7 was inactive. Moreover, the IC50 in the experiment on RAW264.7 [1] and in the experiment on RAW264.7 [2] was above 50 µM in each case.

For `Cc1c(O)c(O)cc(C(=O)CC/C=C/CO)c1O`, the result in the experiment with HeLa, in the experiment with HepG2 and in the experiment on MCF7 was inactive. For the same molecule, the IC50 was above 50 µM in the experiment with RAW264.7 [1] and 6.1 µM in the experiment on RAW264.7 [2].

Take `Cc1cc(C(=O)CC/C=C/CO)c(O)c(C)c1O`: the outcome with HeLa, in the experiment on HepG2 and in the experiment with MCF7 was inactive. Besides, the IC50 in the experiment on RAW264.7 [1] is above 50 µM; in the experiment on RAW264.7 [2], 2.9 µM.

As for `C/C=C/CCC(=O)C1=C(O)[C@@]2(C)[C@H]3\C(=C(O)/C=C/C=C/CO)C(=O)C(C)=C(O)[C@@]3(C)O[C@@]2(O)[C@@](C)(O)C1`, the outcome in the experiment on HeLa, in the experiment with HepG2 and in the experiment on MCF7 was inactive. Further, the values for the IC50 in the experiment with RAW264.7 [1] and with RAW264.7 [2] were above 50 µM and 22 µM, respectively.

In the case of `Cc1cc(C(=O)CC/C=C/CO)c(O)cc1O`, the outcome in the experiment on HeLa, in the experiment on HepG2 and with MCF7 was inactive. Moreover, the concentration for half-maximal inhibition (IC50) was above 50 µM in the experiment on RAW264.7 [1] and 0.94 µM in the experiment with RAW264.7 [2].

For `Cc1cc2c(c(C)c1O)O[C@H](/C=C/CO)CC2=O`, the result in the experiment with HeLa, in the experiment on HepG2 and in the experiment on MCF7 was inactive. In addition, the concentration for half-maximal inhibition (IC50) in the experiment on RAW264.7 [1] was above 50 µM; with RAW264.7 [2], 8.5 µM.

`C/C=C/[C@@H](O)CC(=O)c1cc(C)c(O)cc1O`: the outcome in the experiment on HeLa, in the experiment on HepG2 and in the experiment on MCF7 was inactive. Moreover, the IC50 is above 50 µM in the experiment on RAW264.7 [1] and 12 µM in the experiment on RAW264.7 [2].

As to `Cc1cc(C(=O)/C=C/C=C/CO)c(O)c(C)c1O`, the result in the experiment on HeLa, with HepG2 and in the experiment on MCF7 was inactive. For the same molecule, the results for the IC50 in the experiment on RAW264.7 [1] and in the experiment with RAW264.7 [2] were above 50 µM and 6.8 µM, respectively.

In the case of `C/C=C/C=C/C(O)=C1/C(=O)C(C)=C(O)[C@@]2(C)O[C@@]3(O)[C@@](C)(O)CC(C(=O)CC/C=C/C)=C(O)[C@@]3(C)[C@@H]12`, the result with HeLa, in the experiment on HepG2 and in the experiment on MCF7 was inactive. For the same molecule, the IC50 in the experiment with RAW264.7 [1] is above 50 µM; in the experiment with RAW264.7 [2], 5.9 µM.

`COc1ccc2c(c1)c(CC(=O)O)c(C)n2C(=O)c1ccc(Cl)cc1` [INDOMETHACIN]: the IC50 was above 50 µM with RAW264.7 [1] and 41 µM in the experiment with RAW264.7 [2].

`CC1=C(O)[C@@]2(C)O[C@@]3(O)[C@@](C)(O)C\C(=C(O)/C=C/C=C/CO)C(=O)[C@@]3(C)[C@H]2\C(=C(O)/C=C/C=C/CO)C1=O`: the outcome with HeLa, in the experiment on HepG2 and with MCF7 was inactive. The half-maximal inhibitory concentration (IC50) with RAW264.7 [1] and with RAW264.7 [2] was above 50 µM throughout.

Take `Cc1c(O)ccc(C(=O)C[C@@H]2CC[C@H]([C@H](C)O)O2)c1O`: the result in the experiment with HeLa, with HepG2 and with MCF7 was inactive. The IC50 with RAW264.7 [1] and in the experiment on RAW264.7 [2] was above 50 µM throughout.

Turning to `C/C=C/C=C/C(O)=C1/C(=O)[C@]2(C)C(=O)[C@@](C)(O)[C@H]1[C@@H]1CC(=O)N(C)[C@@H]12`, the result in the experiment with HeLa, in the experiment with HepG2 and in the experiment on MCF7 was inactive. Also, the 50% inhibitory concentration (IC50) in the experiment with RAW264.7 [1] and in the experiment with RAW264.7 [2] was above 50 µM each time.

On to `Cc1cc(C(=O)CCCCCO)c(O)cc1O`, for which the outcome in the experiment with HeLa, in the experiment on HepG2 and in the experiment on MCF7 was inactive. For the same molecule, the 50% inhibitory concentration (IC50) with RAW264.7 [1] and in the experiment with RAW264.7 [2] was above 50 µM in each case.

With `CC1=C(O)[C@@]2(C)O[C@@]3(O)[C@@](C)(O)CC(C(=O)CC/C=C/CO)=C(O)[C@@]3(C)[C@H]2\C(=C(O)/C=C/C=C/CO)C1=O`, the result in the experiment on HeLa, in the experiment with HepG2 and in the experiment with MCF7 was inactive. Besides, the half-maximal inhibitory concentration (IC50) with RAW264.7 [1] is above 50 µM; in the experiment on RAW264.7 [2] it was 24 µM.

Take `C/C=C/C=C/C(O)=C1\C[C@](C)(O)[C@]2(O)O[C@]3(C)C(O)=C(C)C(=O)/C(=C(O)/C=C/C=C/CO)[C@@H]3[C@]2(C)C1=O`: the result in the experiment with HeLa, with HepG2 and in the experiment with MCF7 was inactive. Also, the IC50 is above 50 µM with RAW264.7 [1] and 6.1 µM in the experiment with RAW264.7 [2].

For the molecule `C/C=C/C=C/C(=O)c1c(O)c(C)cc(C)c1O`, the outcome in the experiment on HeLa, in the experiment on HepG2 and in the experiment on MCF7 was inactive. Further, the IC50 with RAW264.7 [1] was above 50 µM; in the experiment on RAW264.7 [2], 3.3 µM.

Consider `C/C=C/C=C/C(O)=C1\C[C@](C)(O)[C@]2(O)O[C@]3(C)C(O)=C(C)C(=O)/C(=C(O)/C=C/C=C/C)[C@@H]3[C@]2(C)C1=O`, for which the result in the experiment on HeLa, in the experiment with HepG2 and with MCF7 was inactive. The IC50 with RAW264.7 [1] was above 50 µM; in the experiment with RAW264.7 [2] it was 9.9 µM.

Turning to `Cc1cc(C(=O)CCC(=O)O)c(O)cc1O`, the result in the experiment on HeLa, with HepG2 and in the experiment with MCF7 was inactive. In addition, the IC50 with RAW264.7 [1] and in the experiment with RAW264.7 [2] was above 50 µM in each case.

For `Cc1cc2c(c(C)c1O)O[C@H](CCCO)CC2=O`, the result in the experiment on HeLa, in the experiment on HepG2 and with MCF7 was inactive. In addition, the IC50 in the experiment with RAW264.7 [1] is above 50 µM; in the experiment on RAW264.7 [2], 38 µM.

Turning to `C/C=C/C=C/C(O)=C1\C(=O)C(C)=C(O)[C@@]2(C)O[C@@]3(O)[C@@](C)(O)CC4=C(O[C@H](/C=C/C)CC4=O)[C@@]3(C)[C@@H]12`, the result with HeLa, in the experiment on HepG2 and in the experiment with MCF7 was inactive. Also, the values for the concentration for half-maximal inhibition (IC50) in the experiment with RAW264.7 [1] and in the experiment on RAW264.7 [2] were above 50 µM and 32 µM, respectively.

In general, IC50 refers to the point on the concentration scale where inhibition reaches its midpoint.

The values are drawn from ChEMBL document CHEMBL4480465, “Anti-inflammatory Mono- and Dimeric Sorbicillinoids from the Marine-Derived Fungus Trichoderma reesei 4670” (J Nat Prod, 2019).
